Measurements collected from several papers.
Protocols differ between the studies behind these lines.
Target: Vascular endothelial growth factor receptor 3 (FLT4, Homo sapiens, UniProt P35916)

N#CC1(c2ccccn2)CCN(Cc2cc(C(=O)N3CCCC3)c(=O)n3ccccc23)CC1 — remaining binding (cell-free assay, competition with immobilised ligand; 1 µM): 86%
N#CCCc1ccc2c(c1)-c1[nH]c3ccc([N+](=O)[O-])cc3c1CC(=O)N2 — remaining signal (cell-free assay; 0.5 µM): 66.5%
O=C(O)c1cc(-c2ccc(C3CCNCC3)cc2)c2ccc(-c3ccc(C(F)(F)F)cc3)cc2c1 — remaining binding (cell-free assay, competition with immobilised ligand; 1 µM): 100%
Cc1cc(NC(=O)c2cccc3cc(-c4cccc5[nH]nc(N)c45)ccc23)ccc1F — activity vs control (enzyme activity, inhibitor; 0.1 µM): 1%
O=C(N[C@H]1CCCCC/C=C\C2C[C@@]2(C(=O)O)NC(=O)[C@@H]2C[C@@H](Oc3ccncc3)CN2C1=O)OC1CCCC1 (some centres unmarked) — remaining binding (cell-free assay, competition with immobilised ligand; 1 µM): 93%
O=C(Nc1cnn(-c2csc(C(=O)NC3COC3)c2)c1)Nc1ccccc1Cl — remaining activity (enzyme activity, inhibitor; 5 µM): 93.5%
COc1cc2c(Nc3ccc(Br)cc3F)ncnc2cc1OCC1CCN(C)CC1 — remaining signal (cell-free assay; 0.5 µM): 16.1%
CC(=O)C1=C(C)N(c2cccc(C(F)(F)F)c2)C(=O)N[C@@H]1c1ccc(C#N)nc1 — remaining binding (cell-free assay, competition with immobilised ligand; 1 µM): 100%
CCCS(=O)(=O)Nc1ccc(F)c(C(=O)c2c[nH]c3ncc(-c4ccc(Cl)cc4)cc23)c1F — inhibition (enzyme activity, inhibitor; 1 µM): < 10%
CC[C@H](CO)Nc1nc(NCc2ccccc2)c2ncn(C(C)C)c2n1 — remaining signal (cell-free assay; 0.5 µM): 94%
CC/C(=N\NC(=O)NCc1cccc(O)c1)c1ccc(O)c(C)c1O — inhibition (enzyme activity, inhibitor; 0.1 µM): 6.1%
COc1cc(Cl)c(C(=O)N[C@@H](CN[C@H]2CC[C@@H](N)CC2)Cc2ccc(C#N)cc2)cc1-c1ccc(CN[C@H](C)c2ccc(C)cc2)o1 — remaining activity (enzyme activity, inhibitor; 1 µM): 93%
CC(C)(O)[C@H]1CC[C@H](Nc2ccc3ncc(-c4cccc(C(F)(F)F)c4)n3n2)CC1 — remaining activity (enzyme activity, inhibitor; 1 µM): 83.5%
Cc1cc(NC(=O)c2cccc(S(F)(F)(F)(F)F)c2)cc(-n2ccn3nc(-c4cccnc4)cc23)c1 — remaining binding (cell-free assay, competition with immobilised ligand; 1 µM): 82.3%
Nc1ncnc2occ(-c3ccc(NC(=O)Nc4cc(C(F)(F)F)ccc4F)cc3)c12 — remaining signal (cell-free assay; 20 µM): 0%
COc1cc2ncnc(Nc3ccc(Oc4ccccc4)cc3C)c2cc1OC — inhibition (enzyme activity, inhibitor; 1 µM): 17%
COc1ccc(COc2ccc(Cc3cnc(N)nc3N)cc2OC)cc1 — remaining signal (cell-free assay; 0.5 µM): 105%
CCCOc1ccc(OC)c(F)c1C(=O)c1ccc(C(=O)N[C@@H]2CNC[C@H]2NC(=O)c2ccc3[nH]ncc3c2)cc1 — remaining activity (enzyme activity, inhibitor; 10 µM): 8%
CC(C)(O)c1cncc(-c2nc3ccc(F)cc3n2C2CC2)c1 — remaining binding (cell-free assay, competition with immobilised ligand; 1 µM): 100%
CNC(=O)c1cc2c(Oc3ccc(NC(=O)C4(C(=O)Nc5ccc(F)cc5)CC4)cc3)ccnc2cc1OC — inhibition (enzyme activity, inhibitor, radiometric; 1 µM): 102%
